Laboratory results reported in ChEMBL document CHEMBL1151968, “Ceramide and cerebrosides from the octocoral Sarcophyton ehrenbergi” (2009).
Calls of active or inactive are those of the source. The calls are words filed in the database; no cut-off is given here.

How the values were obtained:
Klebsiella aerogenes = experiment: Antibacterial activity against Enterobacter aerogenes ATCC 13048 at […]; format: functional, organism-based
How it was run: (§1)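 Agar-overlay disk diffusion. Strains grown in LB broth 24 h at 37 °C; 0.3 mL broth culture in 2.7 mL LB soft agar (0.7%) poured over LB hard agar (1.5%). 8 mm paper disks loaded with 10 μL of 2 μg/μL sample; ampicillin (5 μg/μL) positive control, solvent negative control. Plates incubated 37 °C, 24 h, then inhibition assessed.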

Serratia marcescens = experiment: Antibacterial activity against Serratia marcescens ATCC 25419 at […]; format: functional, organism-based; how it was run: as §1
[1] = system: Salmonella enterica subsp. enterica; experiment: Antibacterial activity against Salmonella enteritidis ATCC 13076 at […]; format: functional, organism-based; details: Salmonella enterica subsp. enterica serovar Enteritidis; how it was run: as §1
Shigella sonnei = experiment: Antibacterial activity against Shigella sonnei ATCC 11060 at […]; format: functional, organism-based; how it was run: as §1
RAW264.7 [2] = experiment: Antiinflammatory activity in mouse RAW264.7 cells assessed as reduction of LPS-induced iNOS protein level at 10 uM by immunoblot analysis relative to control; format: functional; design: scale not given: the % may be the effect or the level left
How it was run: (§2)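 Murine RAW 264.7 macrophages stimulated with E. coli LPS (0.01 μg/mL) for 16 h with or without sample (10 μM). Lysates from cells washed in ice-cold PBS; equal protein run on SDS-PAGE, transferred to PVDF, probed with anti-iNOS or anti-COX-2 (1:1000, 180 min); β-actin blotted. Band intensity expressed relative to LPS-alone group (100%); mean ± SEM, n = 5.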

RAW264.7 [3] = experiment: Antiinflammatory activity in mouse RAW264.7 cells assessed as reduction of LPS-induced COX2 protein level at 10 uM by immunoblot analysis relative to control; format: functional; how it was run: as §2

Row | Compound | Activity (Klebsiella aerogenes) | Activity (Serratia marcescens) | Activity [1] | Activity (Shigella sonnei) | Activity (RAW264.7 [2]) [%] | Activity (RAW264.7 [3])
1 | CCCCCCC/C=C/C(C)=C/CC/C=C/[C@@H](O)[C@H](CO[C@H]1O[C@H](CO)[C@@H](O)[C@H](O)[C@H]1O)NC(=O)[C@H](O)/C=C/CCCCCCCCCCCCCC [SARCOEHRENOSIDE A] | inactive | inactive | inactive | inactive | 47.3 | inactive
2 | CCCCCCCCCCCCCCCCCCCC[C@@H](O)C(=O)N[C@@H](CO[C@@H]1O[C@H](CO)[C@@H](O)[C@H](O)[C@H]1O)[C@H](O)/C=C/CC/C=C(\C)CCCCCCCCC | inactive | inactive | inactive | inactive | – | –
3 | CCCCCCCCCCCCCCCCCCC[C@@H](O)C(=O)N[C@@H](CO[C@@H]1O[C@H](CO)[C@@H](O)[C@H](O)[C@H]1O)[C@H](O)/C=C/CC/C=C(\C)CCCCCCCCC [SARCOEHRENOSIDE B] | inactive | inactive | inactive | inactive | 46.5 | inactive
4 | CCCCCCCCCCCCC/C=C/[C@@H](O)[C@H](CO)NC(C)=O | inactive | inactive | inactive | inactive | 46.9 | 77.2%
5 | CCCCCCCCCCCCCCCCCC[C@@H](O)C(=O)N[C@@H](CO[C@@H]1O[C@H](CO)[C@@H](O)[C@H](O)[C@H]1O)[C@H](O)/C=C/CC/C=C(\C)CCCCCCCCC | inactive | inactive | inactive | inactive | 25.8 | inactive
6 | O=C(/C=C/c1ccc(O)c(O)c1)OCCc1ccccc1 [CAFFEIC ACID PHENETHYL ESTER] | – | – | – | – | 1.5 | 70.2%
7 | CCCCCCCCCCCCCC[C@@H](O)C(=O)N[C@@H](CO[C@@H]1O[C@H](CO)[C@@H](O)[C@H](O)[C@H]1O)[C@H](O)/C=C/CC/C=C(\C)CCCCCCCCC | inactive | inactive | inactive | inactive | 20.3 | 64.3%
